# Compound activity (PubChem)
# The list is not random: actives were taken first. Their share in the collection is about 1.9%.
# PLCb3 inh = blocks human PLC-beta3 enzyme activity. Q01970. Purified PLC-beta3, fluorogenic substrate, fluorescence. inhibition, % at 12.2 µM. 370,000 tested, 0.18% active. AID 720704;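 further: 0% = median of compound wells on plate and 100% = full blocker control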
# HGIII-sPLA2 inh = Inhibits HGIII-sPLA2 liposome hydrolysis, primary screen; Q9NZ20; QFRET BODIPY PC-A2 liposome hydrolysis, fluorescence; inhibition, % at 12.2 µM; 370,000 tested, 0.56% active;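 active means inhibition above mean plus 3 SD of compounds lying within the high and low control bounds, cut at about 19% in these data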;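 further: 0% = median of test compound wells and 100% = no enzyme DMSO wells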
# PLCg1 inh = PLC-gamma1 (human) inhibition, primary screen | P19174 | purified PLC-gamma1, fluorogenic substrate, fluorescence | 370,000 tested, 0.84% active | inhibition, % at 12.2 µM; in the data active means inhibition above about 9.5%
# Target sequence (P19174 whole entry, looked up): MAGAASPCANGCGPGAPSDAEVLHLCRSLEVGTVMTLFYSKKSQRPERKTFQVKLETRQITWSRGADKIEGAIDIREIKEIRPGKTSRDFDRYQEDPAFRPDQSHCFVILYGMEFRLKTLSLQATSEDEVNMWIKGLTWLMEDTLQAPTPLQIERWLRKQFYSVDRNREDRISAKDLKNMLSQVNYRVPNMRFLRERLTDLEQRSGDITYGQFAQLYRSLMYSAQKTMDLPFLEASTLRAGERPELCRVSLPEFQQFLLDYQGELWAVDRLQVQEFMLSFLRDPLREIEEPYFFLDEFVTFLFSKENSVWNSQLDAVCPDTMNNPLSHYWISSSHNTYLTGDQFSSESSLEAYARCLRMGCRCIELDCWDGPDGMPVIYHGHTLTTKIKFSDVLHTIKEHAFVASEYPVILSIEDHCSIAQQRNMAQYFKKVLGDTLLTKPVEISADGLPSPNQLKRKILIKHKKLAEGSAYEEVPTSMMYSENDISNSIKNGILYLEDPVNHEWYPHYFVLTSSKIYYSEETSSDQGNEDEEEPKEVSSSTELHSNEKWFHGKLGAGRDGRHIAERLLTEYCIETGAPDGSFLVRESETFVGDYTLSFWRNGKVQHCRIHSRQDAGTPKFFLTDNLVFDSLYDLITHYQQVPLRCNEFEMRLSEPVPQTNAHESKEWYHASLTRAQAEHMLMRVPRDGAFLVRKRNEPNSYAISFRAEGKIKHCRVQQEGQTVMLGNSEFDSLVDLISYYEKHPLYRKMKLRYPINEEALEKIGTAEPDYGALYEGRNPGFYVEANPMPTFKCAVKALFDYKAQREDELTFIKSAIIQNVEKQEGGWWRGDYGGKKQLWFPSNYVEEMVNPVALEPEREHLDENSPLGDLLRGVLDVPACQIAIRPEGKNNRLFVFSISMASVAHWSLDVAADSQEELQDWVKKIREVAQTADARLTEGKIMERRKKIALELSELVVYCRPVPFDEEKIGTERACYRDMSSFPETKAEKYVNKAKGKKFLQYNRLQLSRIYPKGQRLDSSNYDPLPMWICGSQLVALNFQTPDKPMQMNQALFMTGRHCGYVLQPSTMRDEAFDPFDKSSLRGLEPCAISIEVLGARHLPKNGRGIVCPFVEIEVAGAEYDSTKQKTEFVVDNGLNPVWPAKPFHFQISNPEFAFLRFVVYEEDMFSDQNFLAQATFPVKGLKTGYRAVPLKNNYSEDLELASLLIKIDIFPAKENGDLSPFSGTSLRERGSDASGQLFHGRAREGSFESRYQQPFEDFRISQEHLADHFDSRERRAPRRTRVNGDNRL
# proCasp3 act = procaspase-3 (human) activation. P42574. activation, % at 8.5 µM. recombinant procaspase-3 D3A, Ac-DEVD-pNA absorbance 405 nm. 330,000 tested, 0.11% active;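 active means activation above the mean of all tested compounds plus 3 SD, cut at about 21% in these data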;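 further: 0% = DMSO alone and 100% = DMSO wells spiked with extra 5 µM PC-3 D3A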
#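 Compound: 8.5 µM single point, 0.8% DMSO / Material: Autoprocessing-dead procaspase-3 D3A mutant enzyme / Timing: 1 h preincubation plus 2 h reaction at 25 °C / Medium: Zinc-free HEPES/NaCl buffer with 0.01% Triton X-100 at pH 7.4 / Technique: 405 nm absorbance of p-nitroaniline, reads at 0 and 120 min / Repeats: one well per compound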
# procasp7 counter = counter-screen: procaspase-7 (human) activation | recombinant procaspase-7, Ac-DEVD-pNA absorbance 405 nm; D23A/D198A/D206A triple mutant, cannot self-cleave; scale: DMSO 0, 5 µM enzyme 100 | activation, % at 8.5 µM | P55210 | 330,000 tested, 0.093% active | AID 463210;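 active means percent activation above the screen-wide mean plus 3 SD, cut at about 25% in these data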
#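 buffer or medium = Zinc-free HEPES/NaCl buffer, pH 7.4 | material = Procaspase-7 triple mutant (PC-7 D3A) | input = 2 µM procaspase-7 mutant as dispensed | signal = Epi-absorbance of released pNA at 405 nm, two timepoints | timing = 1 h preincubation, 2 h reaction | replicates = singlicate compound testing | evaluation = % activation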
# Arrestin-AP2 inh = human beta-arrestin and AP2 interaction inhibition; FITC-arrestin peptide / GST-AP2 beads, flow cytometry; AP2 beta2 appendage carries R879A mutation; inhibition, % at 10 µM; 340,000 tested, 0.31% active; AID 504490;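 active means inhibition above a set limit, near 3 SD of compounds lacking own fluorescence, cut at about 54% in these data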;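 further: plate controls were DMSO wells for no effect and 5 µM unlabelled arrestin peptide for full effect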
#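 Assay system: GST-AP2 R879A bound to glutathione beads, E. coli-expressed; Medium: PBS with 0.05% Tween 20 and 0.1% BSA; Also added: fluorescein-tagged arrestin peptide at 50 nM final; Timing: 12 min plus 1 h, RT; Measured by: flow cytometry, FL1 (488/535 nm); Evaluation: percent drop in bead-associated FITC signal.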
# PLCg1 ctr = inhibits human PLC-gamma1 in PLC-beta3 counter-screen | shares compounds with PLCg1 inh | purified PLC-gamma1, fluorogenic substrate, fluorescence | inhibition, % at 12.3 µM | 3,300 tested, 3.1% active | AID 743258; in the data active means inhibition above about 9.5%
# PLCbeta3 conf = human PLC-beta3 inhibition, confirmation; shares compounds with PLCg1 inh; purified PLC-beta3, fluorogenic substrate fluorescence; inhibition, % at 12.3 µM; 3,300 tested, 1% active; AID 743261
# An asterisk follows results filed as active; . = no result given. Unless noted, no stated cut-off is given here; in the data, active means inhibition above about 11%; inactive means the rest.
SMILES,PLCb3 inh,HGIII-sPLA2 inh,PLCg1 inh,proCasp3 act,procasp7 counter,Arrestin-AP2 inh,PLCg1 ctr,PLCbeta3 conf
CC1(C(=O)Nc2cccc(C#N)c2)CCN1C(=O)C1(c2ccccc2)CC1 (stereo not drawn),1,-2,3,.,.,.,.,.
COc1ccc(Cn2ccc3ccc(-c4ccc5ccn(C(=O)C6CCC6)c5c4)cc32)cc1,-248,-1,-179,.,.,.,.,.
O=C(O)CN(c1cccc(C(F)(F)F)c1)S(=O)(=O)c1ccccc1,1,-4,0,8,12,-12,.,.
O=C(O)c1ccc2c(c1)C(=O)N(c1ccccc1-c1ccccc1)C2=O,-7,0,1,7,3,-17,.,.
CC(C)(C)C1CCN2CCCC(c3ccc([N+](=O)[O-])cc3)(C1)C21OCCO1 (stereo not drawn),2,0,0,.,.,.,.,.
CCOc1ccc(NC2=C(Cl)C(=O)N(Cc3ccccc3)C2=O)cc1,0,16,11*,3,-16,2,-1,1
O=S(=O)(Nc1ccc(Cl)nn1)c1ccccc1,-1,6,-2,-1,8,-13,.,.
C[C@H]1CCC[C@]2(O[C@@H](CCO)C[C@@H](O)[C@@H]2O)O1,7,9,9.9*,-8,3,-4,-5,2
Cc1[nH]n(S(=O)(=O)Cc2ccccc2)c(=O)c1N=Nc1ccccc1Cl,1,7,12*,2,-11,-10,2,5
Cc1ccc(NCCC(=O)c2cccs2)cc1,1,4,-1,-12,-9,-22,.,.
N#Cc1cccc(C(=O)N2CCC(Oc3cccnc3)CC2)c1,-36,-3,-1,.,.,.,.,.
CN(C)N1C(=O)CC(NNC(=O)c2ccncc2)C1=O (stereo not drawn),3,1,10*,2,-6,13,-6,2
COC(=O)c1sc(-c2cccs2)cc1NC(=O)/C=C/C(=O)O,-67,0,-60,-6,2,42,.,.
COCC(=O)Nc1ccccc1C(=O)Nc1ccc(OC)cc1,1,2,11*,3,1,8,-7,-1
CCCCCc1ccc(NC(=O)OCCN2C(=O)CCC23CCC(c2ccccc2)CC3)cc1 (stereo not drawn),6,8,2,.,.,.,.,.
COCCN1C(=O)CCC1(C)c1nnnn1-c1ccc2ccccc2c1 (stereo not drawn),-1,3,2,.,.,.,.,.
COc1ccc(CCNC(=O)CSc2ncn[nH]2)cc1,0,11,10*,1,3,26,-6,-12
O=[N+]([O-])c1ccc(Nc2ccccc2O)c([N+](=O)[O-])c1,5,-32,9.5*,.,.,.,1,-1
CC(=O)Nc1cccc(-c2ccnc3c2CC(C(=O)NCC2CCOCC2)O3)c1 (stereo not drawn),13*,8,12*,.,.,.,-1,3
CCOC(=O)N1CCN(C(=O)c2ccc(CS(=O)Cc3ccccc3Cl)o2)CC1 (stereo not drawn),-6,0,9.9*,7,0,3,-2,3
Cc1cccnc1NC(=O)Nc1cccc(C(F)(F)F)c1,3,0,10*,3,3,4,-5,-5
O=C(NC1CCCCC1)C(c1cccnc1)N(C(=O)c1csnn1)c1ccc(F)cc1 (stereo not drawn),-8,0,2,-2,0,15,.,.
COc1ccc(C=NCC2OCCc3ccccc32)cc1OC (stereo not drawn),-2,7,2,2,7,-1,.,.
Cc1onc(-c2ccccc2)c1C(=O)NC(=S)NNC(=O)c1cccnc1,5,3,10*,-10,-14,2,-2,-1
CC1CCCC(C)N1C(=O)c1ccc(S(=O)(=O)NCc2ccco2)cc1 (stereo not drawn),-7,-6,0,-2,0,7,.,.
SMILES,PLCb3 inh,HGIII-sPLA2 inh,PLCg1 inh,proCasp3 act,procasp7 counter,Arrestin-AP2 inh,PLCg1 ctr,PLCbeta3 conf
Cc1ccc(COc2ccc(/C=N/O)cc2)cc1,-2,1,1,6,6,3,.,.
CC(=O)Nc1c(O)c2cccc3c2n(c1=O)CCC3,-20,8,-11,-19,-25,2,.,.
CC(C)(C)c1cc(-c2ccccc2)n[nH]1,-2,-1,11*,8,8,2,-1,-1
Cc1ccc(-c2c[n+](CC(=O)Nc3nc(-c4ccccc4)cs3)c3n2CCC3)cc1,11*,-19,12*,3,6,-11,4,3
COc1c(Cl)cc(Br)c(OC)c1C(=O)NC(=O)Nc1nc(C)cc(C)n1,1,7,11*,4,-2,-2,-2,-1
O=C(NCCCN1CCCC1=O)NC1CCCCC1,11*,5,5,2,0,2,-2,-1
C=CCN1C(=O)[C@@H](CC(=O)N2CCC(c3ccccc3)CC2)[C@]2(C(=O)OC)CCCCC=C12,1,-6,1,.,.,.,.,.
C#CCNC(=O)C[C@H]1C[C@@]2(C(=O)OC)C(=C[C@H](C(C)C)O[C@@H]2C2CC2)N(Cc2cccc3ccccc23)C1=O,-1,-9,9.5*,.,.,.,-7,-2
CC(=O)Nc1ccc(NC(=O)c2csc([C@@H]3O[C@H](CO)[C@H](O)[C@H](O)[C@H]3O)n2)cc1,2,-2,-1,.,.,.,.,.
O=C(NN1CCOCC1)c1ccc(Cl)cc1,4,0,2,-1,-2,2,.,.
O=C(Cc1cccs1)N1CCC(c2nc3c(nnn3Cc3ccccc3Cl)c(=O)[nH]2)CC1,17*,-22,18*,2,-18,0,11*,16*
CCOc1ccc(N(CC(=O)Nc2c(C)n(C)n(-c3ccccc3)c2=O)S(=O)(=O)c2ccc(C(C)(C)C)cc2)cc1,-1,3,0,.,.,.,.,.
O=C(Cc1cccs1)Nc1ccc(F)c(S(=O)(=O)N2CCOCC2)c1,1,-3,9.9*,4,-6,10,-5,-1
C=CCn1c(=S)[nH]c2cc(C(=O)Nc3ccc(OC)c(OC)c3)ccc2c1=O,-21,7,-3,-4,-4,10,.,.
